Published values pooled from the literature.
Protocols differ between the studies behind these lines.
Target: Serine/threonine-protein kinase D1 (PRKD1, Homo sapiens, UniProt Q15139)
Sequence (Q15139 1-912, as in one of the studies): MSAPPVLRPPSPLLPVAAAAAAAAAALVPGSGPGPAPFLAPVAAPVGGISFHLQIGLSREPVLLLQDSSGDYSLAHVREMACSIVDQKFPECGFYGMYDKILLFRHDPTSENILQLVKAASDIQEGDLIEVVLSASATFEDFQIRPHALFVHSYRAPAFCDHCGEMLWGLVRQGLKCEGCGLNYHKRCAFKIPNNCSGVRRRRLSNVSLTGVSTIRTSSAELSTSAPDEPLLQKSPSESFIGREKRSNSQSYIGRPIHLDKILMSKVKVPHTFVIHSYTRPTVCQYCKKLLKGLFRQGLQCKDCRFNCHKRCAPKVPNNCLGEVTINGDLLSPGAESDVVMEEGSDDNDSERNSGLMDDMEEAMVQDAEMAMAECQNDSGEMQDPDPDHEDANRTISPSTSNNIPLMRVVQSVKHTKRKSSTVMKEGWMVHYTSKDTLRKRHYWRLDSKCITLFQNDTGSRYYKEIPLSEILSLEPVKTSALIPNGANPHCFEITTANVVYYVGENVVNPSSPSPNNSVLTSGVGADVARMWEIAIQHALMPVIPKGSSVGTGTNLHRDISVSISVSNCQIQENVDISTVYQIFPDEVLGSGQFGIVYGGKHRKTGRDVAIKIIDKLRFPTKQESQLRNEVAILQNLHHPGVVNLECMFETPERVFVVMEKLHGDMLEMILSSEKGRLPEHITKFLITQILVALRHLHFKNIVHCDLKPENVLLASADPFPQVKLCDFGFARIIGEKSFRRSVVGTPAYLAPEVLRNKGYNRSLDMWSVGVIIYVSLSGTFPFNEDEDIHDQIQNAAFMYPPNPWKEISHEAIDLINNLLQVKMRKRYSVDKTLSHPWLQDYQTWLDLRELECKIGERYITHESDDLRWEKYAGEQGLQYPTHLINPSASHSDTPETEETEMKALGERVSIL

| SMILES | read-out | method | tested at | remaining binding [%] |
| --- | --- | --- | --- | --- |
| CC1=C(C#N)C(c2ccc3c(c2)c(NC(=O)c2ccccc2C)nn3C)C(C#N)=C(C)N1 | cell-free assay | competition with immobilised ligand | 1 µM | 92 |
| Nc1ncc2c(n1)-c1c([nH]c3ccc(C#CC4CC4)cc13)CCCC2 | binding | competition with immobilised ligand | 1 µM | 100 |
| CN(C)c1nccc(-c2cnc3ncccn23)n1 | binding |  | 1 µM | 61 |
| O=C1NC(c2ccccn2)Sc2ccccc21 (stereo not drawn) | cell-free assay | competition with immobilised ligand | 1 µM | 100 |
| O=C(NCC1CCOCC1)c1n[nH]cc1NC(=O)c1c(F)cccc1F | binding | competition with immobilised ligand | 1 µM | 100 |
| CC1CCCN1c1nccc(-c2cnn3ncccc23)n1 (stereo not drawn) | binding |  | 1 µM | 100 |
| O=S(=O)(NC1CCC(c2cc(F)ccc2F)(S(=O)(=O)c2ccc(Cl)cc2)CC1)C(F)(F)F (stereo not drawn) | cell-free assay | competition with immobilised ligand | 1 µM | 100 |
| CN(c1nccc(-c2cnn3ncccc23)n1)C1CC1 | binding |  | 1 µM | 100 |
| CS(=O)(=O)N1CCCC(NC(=O)[C@H](CCC2CCCCC2)NC(=O)c2ccc(CNC(=O)c3cnc4ccccn34)cc2)C1 (stereo partly drawn) | cell-free assay | competition with immobilised ligand | 0.1 µM | 93 |
| CNC(=O)[C@@H]1CC[C@@H](n2c(-c3ccc4cnccc4c3)nc3ccc(C(=O)NCc4cccc(C(N)=O)c4)cc32)C1 | binding | competition with immobilised ligand | 1 µM | 100 |
| O=C(c1ccc(Nc2nccc(-c3cc4ccccc4s3)n2)cc1)N1CCC(N2CCCC2)CC1 | binding | competition with immobilised ligand | 1 µM | 64 |
| N[C@@H]1CCN(c2nccc(-c3cnn4ncccc34)n2)C1 | binding |  | 1 µM | 99 |
| CC(=O)c1c(NS(C)(=O)=O)c2cc(-c3ccc(Cl)cc3)c(-c3ccc(Cl)cc3Cl)nc2n(C)c1=O | cell-free assay | competition with immobilised ligand | 1 µM | 100 |
| C[C@@H]1CCN(c2nccc(-c3cnn4ncccc34)n2)C1 | binding |  | 1 µM | 100 |
| CO[C@@H](C)c1c(Nc2ccc([C@H](N(C)C(=O)C3CCS(=O)(=O)CC3)C(F)(F)F)cc2)cnc2cc(Cl)nn12 | cell-free assay | competition with immobilised ligand | 1 µM | 100 |
| COc1cnc(Nc2cccc(S(N)(=O)=O)c2)nc1N1CCN(c2ccccc2)CC1 | binding | competition with immobilised ligand | 1 µM | 100 |
| C[C@@H](c1ccc(-n2cnc3c(N)ncnc32)cc1)N1CCc2nn(C)c(Cc3ccccc3)c2C1=O | binding | competition with immobilised ligand | 0.1 µM | 48 |
| c1cncc(-c2cccc(Nc3nccc(NC4CCCCC4)n3)c2)c1 | binding | competition with immobilised ligand | 10 µM | 11 |
| C=CC(=O)N1CCC(C(=O)NCC(=O)N2CCN(c3nc(-c4cnc(N)nc4C(F)F)nc(N4CCOCC4)n3)CC2)CC1 | binding | competition with immobilised ligand | 1 µM | 90 |
| CN(CCCC(F)(F)F)c1nccc(-c2cnn3ncccc23)n1 | binding |  | 1 µM | 95 |
| O=C(c1ccc(Nc2ncc(Cl)c(-c3ccc(Cl)s3)n2)cc1)N1CCC(N2CCCC2)CC1 | binding | competition with immobilised ligand | 1 µM | 32 |
